The text below walks through data of ChEMBL document CHEMBL4699643, “γ-Ketobenzyl-Modified Nucleoside Triphosphate Prodrugs as Potential Antivirals” (J Med Chem, 2020).

Series [1] concerns Human immunodeficiency virus 1. As to the kind of experiment: Antiviral activity against HIV1 3B infected in human CEM/0 cells assessed as inhibition of virus-induced syncytia cell formation measured after 4 to 5 days by microscopic analysis. In kind it is functional, organism-based. Conditions: Human immunodeficiency virus 1, 3B, CCRF-CEM. The method, boiled down:
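Syncytium-inhibition assay in wild-type CEM/0 or TK-deficient CEM/TK⁻ cells, ~3 × 10⁵ cells/mL, infected with 100 CCID₅₀/mL HIV-1(III_B) or HIV-2(ROD), with serial compound dilutions. Incubated 4−5 days at 37 °C in humidified CO₂ atmosphere. Giant cells scored microscopically; EC₅₀ is the concentration halving HIV-induced giant cell formation. Values are the mean ± SD of n = 2−3 independent experiments.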

Series [2] relates to Human immunodeficiency virus 2. As to the kind of experiment: Antiviral activity against HIV2 ROD infected in human CEM/0 cells assessed as inhibition of virus-induced syncytia cell formation measured after 4 to 5 days by microscopic analysis. Conditions: Human immunodeficiency virus 2, ISOLATE ROD, CCRF-CEM.
Series [3] relates to Human immunodeficiency virus 2. Kind of series: Antiviral activity against HIV2 ROD infected in human TK-deficient […] cells assessed as inhibition of viral-induced giant cell formation incubated for 4 to 5 days by microscopy. The following applies: Human immunodeficiency virus 2, ISOLATE ROD.
Series [4] is described as follows: Cytotoxicity against human CEM/0 CD4+ T cells assessed as reduction in cell viability. In kind it is cell-based, CCRF-CEM. An outline of the steps:
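Cytostatic readout: CC₅₀ is the compound concentration inhibiting CEM CD4⁺ T-cell proliferation by 50%. Values are the mean ± SD of n = 2−3 independent experiments.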

Series [5] can be described thus: Selectivity index, ratio of CC50 for cytotoxicity against human CEM/0 CD4+ T cells to EC50 for antiviral activity against HIV1 3B infected in human CEM/0 cells. The series is classed as toxicity, cell-based. Conditions: read-out: Ratio CC50/EC50. An outline of the steps:
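Selectivity index from CC₅₀ (50% inhibition of CEM cell proliferation) and EC₅₀ (50% inhibition of HIV-1(III_B)-induced giant cell formation in CEM/0 cells, 4−5 days, microscopy), both mean ± SD of n = 2−3 independent experiments.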

Series [6] in a line: Chemical stability of compound in PBS at pH 7.3 by RP18-HPLC analysis. In kind it is physicochemical. Conditions: buffer. The method, boiled down: (§1)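 From 50 mM DMSO stocks, diluted to 1.9 mM hydrolysis solutions in water/DMSO. Reaction started by adding phosphate buffer (50 mM, pH 7.3; 25 mM also stated). Incubated at 37 °C with time-course sampling. Starting material and products (γ-kb-NTP, d4TDP, thymine) followed by analytical rp18 HPLC, from which t½ was calculated.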

The nature of series [7]: Prodrug conversion in PBS buffer at pH 7.3 assessed as pig liver esterase-mediated cleavage of ketobenzyl-residue measured over 800 hrs by HPLC analysis. In kind it is ADME, Sus scrofa. The following applies: pH 7.3, 800 h.
Series [8] in a line: Stability of compound in human CEM/0 cell extract assessed as half life by RP18-HPLC analysis. In kind it is ADME, tissue-based, CCRF-CEM. An outline of the steps: (§2)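 Extract preparation: CEM CD4⁺ T-cells grown in RPMI-1640 to ~3 × 10⁶ cells/mL, washed in cold PB, resuspended at 10⁸ cells/mL, sonicated, clarified at 10,000 rpm and stored at −80 °C. Compounds from 50 mM DMSO stock (diluted to 6.0 mM in DMSO) incubated in the extract. Reactions stopped with THF, put on ice, centrifuged and filtered.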

A short description of series [9]: Chemical stability of compound assessed as half life in PBS at pH 7.3 by RP18-HPLC analysis. In kind it is physicochemical. An outline of the steps:
as §1

Series [10] is described as follows: Prodrug conversion in human CEM/0 cell extract assessed as d4TDP formation after 96 hrs by HPLC analysis. The series is classed as ADME, tissue-based. Conditions: ccrf-cem. An outline of the steps: as §2
The nature of series [11]: Prodrug conversion in human CEM/0 cell extract assessed as d4TTP formation after 96 hrs by HPLC analysis. Conditions: ccrf-cem. In kind it is ADME, tissue-based. The method, boiled down:
as §2

Series [12] is described as follows: Stability in human CEM/0 cell extract assessed as parent compound remaining after 98 hrs by HPLC analysis. The series is classed as ADME, tissue-based, CCRF-CEM. Conditions: read-out: Stabilty. An outline of the steps:
as §2

A short description of series [13]: Substrate activity at human DNA polymerase gamma assessed as increase in primer extension incubated at 37 degC for 60 mins and at 80 degC for 3 mins in presence of fluorescent-lebelled dATP, dCTP and dGTP by PAGE analysis. In kind it is ADME. The following applies: 1.05 h, time 63 min. An outline of the steps: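 Human DNA polymerase γ (4 U) with Cy3-primer/template duplex 0.20 μM in 60 mM Tris-HCl pH 8, 5 mM MgOAc, 1.0 mM DTT, 0.1 mM spermine, 0.01% BSA. Preincubated 5 min at 37 °C without nucleotides, then run 60 min at 37 °C with nucleotides 250 μM, then 80 °C for 3 min. Denaturing 15% PAGE with fluorescence imaging.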

Series [14] is described as follows: Substrate activity at HIV reverse transcriptase assessed as increase in primer extension incubated at 37 degC for 60 mins and at 80 degC for 3 mins in presence of fluorescent-lebelled dATP, dCTP and dGTP by PAGE analysis. In kind it is ADME. Conditions: human immunodeficiency virus, 1.05 h; time 63 min.
A short description of series [15]: Stability in pH 7.3 PBS assessed as pig liver esterase mediated hydrolysis by measuring half life upto 2 hrs by HPLC analysis. The series is classed as ADME, Sus scrofa. An outline of the steps: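 Porcine liver esterase (3 mg/mL in PB) added to compound diluted from a 6.0 mM DMSO/water solution into DMSO and 50 mM phosphate buffer, pH 7.3. Incubated at 37 °C. Timed aliquots snap-frozen in liquid nitrogen, then thawed, sonicated, centrifuged, filtered and analysed by HPLC. t½ calculated as for chemical hydrolysis.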

Series [16] is described as follows: Prodrug conversion in human CEM/0 cell extract assessed as NTP formation by RP18-HPLC analysis. In kind it is ADME, tissue-based. Conditions: ccrf-cem. An outline of the steps: as §2
The nature of series [17]: Prodrug conversion in human CEM/0 cell extract assessed as gamma-kb-d4TTP formation by RP18-HPLC analysis. The series is classed as ADME, tissue-based. The following applies: ccrf-cem. An outline of the steps: as §2
Series [18] can be described thus: Prodrug conversion in human CEM/0 cell extract assessed as d4TDP formation by RP18-HPLC analysis. In kind it is ADME, tissue-based. Conditions: ccrf-cem. The method, boiled down: as §2

Consider `CCCCCCCCCC(=O)c1ccc(COP(=O)(O)OP(=O)(O)OP(=O)(O)OC[C@H]2O[C@@H](n3cnc4c(N)ncnc43)C[C@@H]2O)cc1`, for which the EC50 in series [1] is 10000 nM; in series [2], over 10000 nM; in series [3], over 10000 nM. Besides, in [4], the CC50 was found to be 74000 nM. Also, the selectivity ratio in [5] turned out to be 7. Moreover, in [6], the Stabilty result is given as “Stable”. Besides, the Drug metabolism result in [7] is “Metabolite_Notdetected”.

In the case of `CCCCCCCCC(=O)Oc1ccc(COP(=O)(OCc2ccc(OC(=O)CCCCCCCC)cc2)OP(=O)(O)OP(=O)(O)OC[C@@H]2C=C[C@H](n3cc(C)c(=O)[nH]c3=O)O2)cc1`, the values for the half-life in [8] and in [9] were 2.5 h and 52 h, respectively. The EC50 in [1] came to 310 nM; in series [2], 620 nM; in series [3] it was 2260 nM. Moreover, the CC50 in series [4] was determined as 52000 nM.

In the case of `CCCCCCCCCCCCCCCCCC(=O)c1ccc(COP(=O)(O)OP(=O)(O)OP(=O)(O)OC[C@@H]2C=C[C@H](n3cc(C)c(=O)[nH]c3=O)O2)cc1`, the Drug metabolism entry in [10], in series [11] and in [7] was “Metabolite_Notdetected” each time. Moreover, in series [12], the remaining at 98 h was found to be 89%. In addition, the half-life in [8] is over 30 h. In addition, the figures for the EC50 in series [1], in series [2] and in series [3] were 330 nM, 600 nM and 260 nM, respectively. Moreover, the CC50 in [4] is 13000 nM. Further, the Activity entry in series [13] is “Not Active”; in series [14], “Active”. In series [6], the Stabilty entry was “Stable”.

For `CCCCCCCCCCCCCCCCCC(=O)c1ccc(COP(=O)(OCc2ccc(OC(=O)CCCCCC)cc2)OP(=O)(O)OP(=O)(O)OC[C@@H]2C=C[C@H](n3cc(C)c(=O)[nH]c3=O)O2)cc1` (stereo not given in full), the half-life in series [8] was 6.9 h; in [15], 0.167 h; in series [9], 109 h. In addition, the half-maximal effective concentration (EC50) in series [1] stood at 440 nM; in series [2] it was 1100 nM; in series [3] it was 400 nM. Moreover, the Drug metabolism entry in series [16] was “Metabolite_Notdetected”; in series [17] it was “Metabolite_Detected”; in series [18] it was “Metabolite_Detected”; in series [7], “Metabolite_Notdetected”. Besides, the CC50 in series [4] turned out to be 34000 nM.

Regarding `CCCCCCCCCC(=O)c1ccc(COP(=O)(OCc2ccc(OC(=O)CCCC)cc2)OP(=O)(O)OP(=O)(O)OC[C@@H]2C=C[C@H](n3cc(C)c(=O)[nH]c3=O)O2)cc1` (stereo not given in full), the half-life in series [8] is 1.1 h; in series [15], 0.167 h; in series [9], 43 h. The figures for the EC50 in [1], in series [2] and in series [3] were 370 nM, 1200 nM and 2500 nM, respectively. Moreover, the Drug metabolism result in [16] was “Metabolite_Notdetected”; in [17] it was “Metabolite_Detected”; in series [18], “Metabolite_Detected”; in series [7], “Metabolite_Notdetected”. Besides, the CC50 in [4] was 25000 nM.

As to `CCCCCCCCCC(=O)c1ccc(COP(=O)(O)OP(=O)(O)OP(=O)(O)OC[C@@H]2C=C[C@H](n3cc(C)c(=O)[nH]c3=O)O2)cc1`, the Drug metabolism entry in series [10], in series [11] and in series [7] was “Metabolite_Notdetected” throughout. Further, the remaining at 98 h in [12] came out at 89%. In series [8], the half-life is over 30 h. Besides, the Activity result is “Not Active” in series [13] and “Active” in [14]. Also, the Stabilty result in [6] is “Stable”.

With `CCCCCCCCCCCCCCCCCC(=O)Oc1ccc(COP(=O)(OCc2ccc(C(=O)CCCCCCCCCCCCCCCCC)cc2)OP(=O)(O)OP(=O)(O)OC[C@@H]2C=C[C@H](n3cc(C)c(=O)[nH]c3=O)O2)cc1` (stereo not given in full), the half-life in series [8] is 2.1 h; in [15] it was 0.167 h; in [9] it was 11 h. The EC50 was 420 nM in series [1], 830 nM in series [2] and 380 nM in series [3]. The Drug metabolism entry in series [16] was “Metabolite_Notdetected”; in series [17], “Metabolite_Detected”; in series [18] it was “Metabolite_Detected”; in series [7], “Metabolite_Notdetected”. Further, the CC50 in [4] is 28000 nM.

Turning to `CCCCCCCCCCCCCCCCCC(=O)Oc1ccc(COP(=O)(OCc2ccc(C(=O)CCCCCCCCC)cc2)OP(=O)(O)OP(=O)(O)OC[C@@H]2C=C[C@H](n3cc(C)c(=O)[nH]c3=O)O2)cc1` (stereo not given in full), the half-life is 7.8 h in series [8], 0.167 h in series [15] and 94 h in series [9]. Moreover, the EC50 in series [1] worked out at 580 nM; in series [2] it was 780 nM; in series [3] it was 1100 nM. For the same compound, the Drug metabolism result was “Metabolite_Notdetected” in series [16], “Metabolite_Detected” in series [17], “Metabolite_Detected” in series [18] and “Metabolite_Notdetected” in series [7]. In series [4], the half-maximal cytotoxic concentration (CC50) was determined as 35000 nM.

On to `CCCCCCCCCCCCCCCCCC(=O)Oc1ccc(COP(=O)(OCc2ccc(OC(=O)CCCC)cc2)OP(=O)(O)OP(=O)(O)OC[C@@H]2C=C[C@H](n3cc(C)c(=O)[nH]c3=O)O2)cc1` (stereo not given in full), for which the EC50 came out at 120 nM in [1], 100 nM in [2] and 540 nM in series [3]. The CC50 in [4] turned out to be 33000 nM. In series [9], the half-life is 50 h.

Consider `Cc1cn([C@H]2C=C[C@@H](CO)O2)c(=O)[nH]c1=O` [STAVUDINE], for which the EC50 in series [1] came to 430 nM; in [2], 220 nM; in series [3] it was 150000 nM.

As to `Cc1cn([C@H]2C=C[C@@H](COP(=O)(O)OP(=O)(O)OP(=O)(O)O)O2)c(=O)[nH]c1=O` [STAVUDINE TRIPHOSPHATE], the EC50 is 1050 nM in series [1], 400 nM in series [2] and over 100000 nM in [3]. For the same compound, the CC50 in series [4] was over 100000 nM. In series [14], the result was Active.

The term EC50 denotes the concentration at which the effect is half-maximal. As a reminder, the CC50 is the concentration giving 50% cytotoxicity. As a reminder, the half-life is the time needed for the level to fall by half in the phase considered.
